Tested on: MS2 coat protein
Test: apparent Kd, MS2 coat protein; higher = weaker binding; RNA-MaP array; FMN 200 µM where present
Procedure, shortened: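 Stalled E. coli RNA polymerase transcribed each design on Illumina sequencing-chip clusters. The clusters were titrated with SNAP-549-labelled MS2 coat protein, starting at 0.7 or 1.5 nM and doubling up to 3 µM, first without ligand and then with constant ligand, in 100 mM Tris-HCl pH 7.5, 80 mM KCl, 4 mM MgCl2, BSA, DTT, yeast tRNA and Tween-20. Green signal was normalised to red-channel RNA signal and to the control-cluster median Fmax. The apparent Kd is the median of filtered binding-curve fits made for each cluster.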

[1] = designed as: OFF switch for flavin mononucleotide, no ligand
[2] = ligand present: flavin mononucleotide, designed as: OFF switch for flavin mononucleotide
[3] = designed as: ON switch for flavin mononucleotide, no ligand
[4] = ligand present: flavin mononucleotide, designed as: ON switch for flavin mononucleotide

Row | Sequence | apparent Kd [1] | apparent Kd [2] | apparent Kd [3] | apparent Kd [4]
1 | UGUCGGAGCAGAGGAUAUACAUGAGGAUCACCCAUGUAAUAGGAUGAAGCCUGGAAACAGGCAAUGUAGAAGGCUGCUCCGACA | 57.9 nM | 670 nM |  | 
2 | CCGGAAUUACAGGAUAUAGGAGUCGAUAGACACCUAGAAGGGUAGACAUGAGGAUCACCCAUGUGUCCUACCGG | 273 nM | 182 nM |  | 
3 | GGACGUCACAUAUACAUGAGGAUCACCCAUGUCAAAAGACAUGAGGAUAUGGAUCCUAAUUGGAUCCAGAAGGCAUGGACGUCC |  |  | 832 nM | 51.9 nM
4 | UUACCUUAUGAGAAGGCGAUCAUGAAACAUGAUCGAGGAUAUCAUGUAAACAUGAGGAUCACCCAUGUAUGGGUAUUAUGGUAU |  |  | 96 nM | 23.9 nM
5 | GCUUCGGCUGUGAGGAUAUGGCUUCGGAAAUGAAGUUAGAAGGCACAUGAGGAUCACCCAUGUAAGGUUGAAGU | 21.7 nM | 17.8 nM |  | 
6 | GUAUGAAAUACAGGAUAUGUUAGUUUUAAGUGUAUUGGUUAUUACUUAAUUACAGAAGGGUAUUACAUGAGGAUCACCCAUGUA |  |  | 16.5 nM | 10.8 nM
7 | GGAAUGAGGCAGGAUAUGGGAGGGAGGACCGGACCAGAAGGGUUGACAUGAGGAUCACCCAUGUAGAGAUCCUC | 1060 nM | 724 nM |  | 
8 | GGACUUCCUGAGGAUAUGAAUCAACAUAUAGCUUUAGAAGGCAGGACAUGAGGAUCACCCAUGUGAACUCUUUC | 49.8 nM | 57.6 nM |  | 
9 | AAGAAACAUGAGGAUCACCCAUGUAAAUUCAAGAGAGGAUAUCGUACAUGGAAGAUUCAACGAGAAGGCUCUAGAA |  |  | 36.5 nM | 18.4 nM
10 | CCGUCGCACCAGAAGGCGUGAUCCACUGCGGCACGAGGAUAUGGUACAUGAGGAUCACCCAUGUCGCGAUGGAAAGCAAUCACG |  |  | 151 nM | 24.1 nM
11 | AUACAUGAGGAUCACCCAUGUUACUGGGUCUUAAUAGAACGUAGAAGGAUGAUUUUAUAAAUAACAUAGGAUAUACAAUAUUGU | 181 nM | 105 nM |  | 
12 | GUCGUGUGAGGAUAUGAUUGUACGGCAGACUAGCGUCUGCUUCAGAAGGCACAUGAGGAUCACCCAUGUUUGUC | 18.6 nM | 34.4 nM |  | 
13 | CAUAUGUGCGGAGGAUAUGGGUGAAUCGGAUCGACAUGAGGAUCACCCAUGUAGCUCUUUGGCAUCUAGAAGGCCGGAUGAACG |  |  | 25.9 nM | 111 nM
14 | GGAUGUCAAAGACAUCCAAUACGAACAUGAGGAUCACCCAUGUAGGAUAUGCUACUCAAAGAGUAGCAGAAGGACAUGUGUCUU | 30.6 nM | 164 nM |  | 
15 | UGAUCCCAUGUCAGGAUAUAGAGGCGGUAGCCUGGCUAGAAGGGACAUGAGGAUCACCCAUGUCGGUUCUUGCC | 35.5 nM | 21.3 nM |  | 
16 | GGGUACAUCGGAGGAUAUCAUGUAAAUACAUGAGGAUCACCCAUGUCGAUGGAGACAUCGGAGAGUGAGAAGGCCGAUGUACCG |  |  | 257 nM | 13.3 nM
17 | AAAAAGUGAGGAUAUGCUGCUCGUCACUUGCGUGAUGAGUAGCAGAAGGCACAUGAGGAUCACCCAUGUAAAGA | 39 nM | 49.7 nM |  | 
18 | AAUAUGUUGCAGAAGGCCAUGUUGUGGUAGUACCUCAUGACAUGAGGAUCACCCAUGUUUGUGUUGGAGGAUAUGCAAUAUAUU | 37.7 nM | 201 nM |  | 
19 | AGUGUCAUCGAGAAGGCCUCAACAUGAGGAUCACCCAUGUUGCAAAAUGGGAGGAUAUCGCGCGUUAAAAUACGUUUCGUAGCA |  |  | 42.4 nM | 16.7 nM
20 | AAGUCUGGACGAGGAUAUCAGUUGUAUCUGGCGUCAACAUGAGGAUCACCCAUGUUGCUAUAGGGUGAGAAGGCGUUUGGGCAA |  |  | 92.6 nM | 22.8 nM
21 | AGGUAGCAAGGAUAUACAUGAGGAUCACCCAUGUAAAUGCACGUUUAGGCCCUGCUAUGUAGAAGGUGCACCCG | 17.3 nM | 16.8 nM |  | 
22 | GCUAGUAUUGCAGGAUAUUGUAAAUUAUUAUUUCAAGAAGGGCAUUACAUGAGGAUCACCCAUGUCAUCCUUUGGAAUACUAGC | 6.19 nM | 6.51 nM |  | 
23 | GCGUCAGGAGGAUAUACAUGAGGAUCACCCAUGUAACACGGGAUAGUAGUAUAGUAGAGUAGAAGGCCUAUAGU | 37.5 nM | 46 nM |  | 
24 | AAAACGGCGCGUCCCGCACCAACUACAGAAGGCCAACAUGAGGAUCACCCAUGUACAAACUAGAUGGAGGAUAUGUAGGUUCUA |  |  | 6.76 nM | 4.63 nM

Row | Sequence | apparent Kd [1] | apparent Kd [2] | apparent Kd [3] | apparent Kd [4]
25 | ACGUGGCUGCCGCAGGAUAUACCCUGUUCCACAUGAGGAUCACCCAUGUUUACGAACUAUGAGAGGUAGAAGGGUGGAUGUCAUU |  |  | 31.2 nM | 13.9 nM
26 | UAAAGUGUGGAGGAUAUGGACCGCGCUAGUGGUCCAGAAGGUCAAACAUGAGGAUCACCCAUGUCCCGUGAUUA | 54.5 nM | 67.7 nM |  | 
27 | UUCGUGCAGCGUUGCUGUACGCGUACAUGAGGAUCACCCAUGUAGGAUAUGGUACGCUUUGCGUGCUAGAAGGAUAUGGAGAGG | 15.2 nM | 18.9 nM |  | 
28 | AAUUAACACCAGAAGGACAUGAGGAUCACCCAUGUAGGAUAUGGGAGUGGGUCCGUUGGAGUUGGCCCGUCUCUGCGGGCUCGA |  |  | 79.1 nM | 8.95 nM
29 | CACCGUUACACAGGAUAUCUUACAUGAGGAUCACCCAUGUAAUAAAUGAGAAUUUCGAAUGUAUUAGAGAAGGGUGGAAUCGGC | 37.7 nM | 90.2 nM |  | 
30 | ACGUGUCGUGUAGGAUAUGACACAGGAAACUGGUCAGAAGGACAUGAGGAUCACCCAUGUAGAGUGUUUAAGGAUGACGUAUGC | 46.9 nM | 161 nM |  | 
31 | UGUUGUUUAGGAUAUACAUGAGGAUCACCCAUGUGACAAAAAUAUUUUACAAAACCAUGUAGAAGGAAAUGGCA | 22.3 nM | 48.2 nM |  | 
32 | AAUAUGAGCUGGUUUAAAACUCAAACAUGAGGAUCACCCAUGUAGGAUAUCAGCACGAUAAGUGCUGAGAAGGACAUCCAGCUC | 15 nM | 18.9 nM |  | 
33 | GGCCUGCAGCUAGGAUAUGGGCGAUCACAUGAGGAUCACCCAUGUCAACAUCAAAACAAGAUUAACCAGAAGGAGCCGCGAGUU |  |  | 26.5 nM | 211 nM
34 | CGCUACAGCCAGAAGGACAUGAGGAUCACCCAUGUAGGAUAUGGGAGACGCAGUCCCGUGUAGAGAAACUACGCUACUGUAGCG |  |  | 430 nM | 183 nM
35 | CGCUGCCACGCAGGAUAUGCAUUGGAUUCCAAUGCAGAAGGGCGAUUACAUGAGGAUCACCCAUGUGUUGGCAGUGAAGAAGAG |  |  | 1230 nM | 77.9 nM
36 | GCUAUCGGGUGAGGAUAUAUGGUUGUGAUUAAAAUAGAAGGCAUCUCAGAAGACAUGAGGAUCACCCAUGUAGUUAAGAUGGCA |  |  | 63.4 nM | 46.8 nM
37 | UGCUGGCAAGGAUAUACUCGGGAUGCUAGUCGCGCGGUUGCACAUGAGGAUCACCCAUGUAGAAGGUGUCUGUG | 195 nM | 160 nM |  | 
38 | AAUAAACUCACAGGAUAUAGCAGAGGUCGCCUGAACUUACAGGCGACUAUGCUAGAAGGGUGACCACAUGAGGAUCACCCAUGU |  |  | 974 nM | 170 nM
39 | AAGAGUAGAGGAUAUACAUGAGGAUCACCCAUGUAAUCCGGAUAAGGAAGCAUGUCGUGUAGAAGGCUGCAUGA | 15.2 nM | 12.4 nM |  | 
40 | UGCCGUGUACAGAAGGGCGACAUGAGGAUCACCCAUGUCUCCUUGUUGGUCGUAGGAUAUGUACCGUGGCUCUCUACUGUGGGA | 5.47 nM | 6.75 nM |  | 
41 | AUGAGUGUAAUGAUUGAGCCACUGCAGGAUAUCACAUGAGGAUCACCCAUGUGUCAGCCUCGGAGUGAGAAGGGCGGUUUCUUA | 5.38 nM | 10.6 nM |  | 
42 | GAAUAUUCGUUGUACAUGAGGAUCACCCAUGUGACUUGACAUGAGGAUAUGGAUUCUAAUUGGAUCCAGAAGGCAUGAAUAUUC |  |  | 122 nM | 31.5 nM
43 | AGGUACAUGAGGAUCACCCAUGUAAGAGCCCUCAUGCGAUGUAGAAGGAUAAUGCGAGAAGUGCUAUAGGAUAUACAUGAGAAA | 140 nM | 143 nM |  | 
44 | UGAAAACAUGAGGAUCACCCAUGUAAAAACAUGGGAGGAUAUUGAAAAAAAAAAAAAAAACAAGAAGGCCCAAAAA |  |  | 386 nM | 137 nM
45 | ACCUGACAUGAGGAUCACCCAUGUGAGGAUAUGUACAUCAGGAAAAAAAAACUGAUGUACAGAAGGCACUUGGG | 25.4 nM | 37.1 nM |  | 
46 | CAGCGCUGUCGAGAGGAUAUGCGGUGAUGGACAUGAGGAUCACCCAUGUUAGCGACAGCAUCACGGCAGAAGGCUCUACCCGCUG |  |  | 13.2 nM | 12.8 nM
47 | CAAAAGUAUAACAAUUUCAAGGCACAGGAUAUGAGUGUGCACAUGAGGAUCACCCAUGUUAUAACUUAGAAGGGUGACCAUUGC |  |  | 427 nM | 368 nM
48 | AAAUAGAUCCGAGGAUAUACAAUCCGGAAACGGUACAUGAGGAUCACCCAUGUAGAAGGCGGAUCUACAGGUACUAAAGUAAAA | 10.8 nM | 10.8 nM |  | 

Source: the EternaBench riboswitch data
